# In ChEMBL document CHEMBL1287652, “QSAR modeling, synthesis and bioassay of diverse leukemia RPMI-8226 cell line active agents” (2010):
# Assay: Antitumor activity against human […] cells at 10 uM after 48 hrs by sulforhodamine B assay relative to control
# Type: functional
# In short: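 NCI panel lines were grown in RPMI-1640 with 5% FBS and 2 mM L-glutamine and seeded at 5000–40,000 cells/well according to doubling time. After 24 h at 37 °C, 5% CO2, one dose from a DMSO stock was added for 48 h. Cells were TCA-fixed (10% final adherent, 16% suspension), SRB-stained and read at 515 nm. Percent growth is relative to untreated control.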
row,Compound,inhibition at 10 µM [%]
1,[3H]N1C(=O)[C@@]2(c3ccccc31)N(C)C[C@@H](c1cccs1)[C@@]21Cc2ccccc2C1=O,10.9
2,Cc1ccc(NC(=O)c2c(-c3ccc(Cl)cc3)cc(-c3ccccc3)nc2N2CCOCC2)cc1,39
3,O=C(Nc1ccccc1)c1c(-c2ccc(Cl)cc2)cc(-c2ccccc2)nc1Nc1ccccc1,15
4,COc1ccc([C@@H]2C(c3ccccc3)=NN(c3cccc(Cl)c3)[C@]23CCSc2ccccc2C3=O)cc1,34.3
5,[3H]N1C(=O)[C@@]2(c3ccccc31)N(C)C[C@@H](c1ccc(Cl)cc1)[C@@]21Cc2ccccc2C1=O,63.4
6,COc1nc(-c2cccs2)cc2c1c(=O)oc1ccccc12,9.11
7,O=C(N/C(=C\c1ccccc1OCCOc1ccccc1/C=C(\NC(=O)c1ccccc1)C(=O)N1CCOCC1)C(=O)N1CCOCC1)c1ccccc1,9.15
8,Cc1ccc(NC(=O)c2c(-c3ccc(Cl)cc3)cc(-c3ccccc3)nc2Nc2ccc(Cl)cc2)cc1,58
9,Cc1ccc(NC(=O)c2c(-c3ccc(Cl)cc3)cc(-c3ccccc3)nc2N2CCCCC2)cc1,24
10,O=C(Nc1ccccc1)c1c(-c2ccc(Cl)cc2)cc(-c2ccccc2)nc1N1CCCCC1,13
11,CN1C/C(=C\c2cccs2)C(=O)[C@@]2(C1)[C@H](c1cccs1)CN(C)[C@]21C(=O)N(C)c2ccccc21,89.4
12,O=C(Nc1ccc(Cl)cc1)/C(=C/c1ccccc1OCCOc1ccccc1/C=C(\NC(=O)c1ccccc1)C(=O)Nc1ccc(Cl)cc1)NC(=O)c1ccccc1,6.03
13,[3H]C([3H])([3H])N1C(=O)[C@@]2(c3ccccc31)N(C)C[C@@H](c1ccc(Cl)cc1)[C@@]21Cc2ccccc2C1=O,86.6
14,O=C(Nc1ccccc1)c1c(-c2ccc(Cl)cc2)cc(-c2ccccc2)nc1Nc1ccc(Cl)cc1,53
15,O=C(N/C(=C\c1ccccc1OCCOc1ccccc1/C=C(\NC(=O)c1ccccc1)C(=O)N1CCCCC1)C(=O)N1CCCCC1)c1ccccc1,18.3
16,O=C(Nc1ccc(Cl)c(Cl)c1)Nc1ccccc1SCCCSc1ccccc1NC(=O)Nc1ccc(Cl)c(Cl)c1,108
17,CCn1c(S)n[n+]2c(N)c(C#N)c(-c3ccc(N4CCOCC4)cc3)c(C#N)c12,24.9

row,Compound,inhibition at 10 µM [%]
1,CN1CCN(C(=O)/C(=C/c2ccccc2OCCOc2ccccc2/C=C(\NC(=O)c2ccccc2)C(=O)N2CCN(C)CC2)NC(=O)c2ccccc2)CC1,14.7
2,COc1ccc(-c2c3c([nH]c(=S)c2C#N)-c2ccccc2SCC3)cc1,0.96
3,Nc1nc(-c2ccccc2)cc(-c2ccc(Cl)cc2)c1C(=O)Nc1ccccc1,46
4,O=C1c2ccccc2SCC[C@@]12[C@H](c1cccs1)C(c1ccccc1)=NN2c1cccc(Cl)c1,29.8
5,CN1C/C(=C\c2ccc(Cl)cc2)C(=O)[C@@]2(C1)[C@H](c1ccc(Cl)cc1)CN(C)[C@]21C(=O)Nc2ccccc21,61.5
6,Cc1ccc(NC(=O)c2c(-c3ccc(Cl)cc3)cc(-c3ccccc3)nc2N)cc1,71
7,[3H]C([3H])([3H])N1C(=O)[C@@]2(c3ccccc31)N(C)C[C@@H](c1cccs1)[C@@]21Cc2ccccc2C1=O,12.1
8,COc1ccc(/C=C2\CN(C)C[C@]3(C2=O)[C@H](c2ccc(OC)cc2)CN(C)[C@]32C(=O)Nc3ccccc32)cc1,79.3
9,[3H]C([3H])([3H])N1C(=O)[C@@]2(c3ccccc31)N(C)C[C@@H](c1ccc(OC)cc1)[C@@]21Cc2ccccc2C1=O,82.3
10,CN1C/C(=C\c2ccc(Cl)cc2)C(=O)[C@@]2(C1)[C@H](c1ccc(Cl)cc1)CN(C)[C@]21C(=O)N(C)c2ccccc21,62
11,O=C(Nc1ccccc1)c1c(-c2ccc(Cl)cc2)cc(-c2ccccc2)nc1N1CCOCC1,51
12,O=C1c2ccccc2SCC[C@@]12[C@H](c1ccc(Cl)cc1)C(c1ccccc1)=NN2c1cccc(Cl)c1,33.2
13,Cn1c(S)n[n+]2c(N)c(C#N)c(-c3ccc(N4CCOCC4)cc3)c(C#N)c12,11.9
14,[3H]N1C(=O)[C@@]2(c3ccccc31)N(C)C[C@@H](c1ccc(OC)cc1)[C@@]21Cc2ccccc2C1=O,33.2
15,COc1ccc(Nc2nc(-c3ccccc3)cc(-c3ccc(Cl)cc3)c2C(=O)Nc2ccccc2)cc1,30
16,COc1ccc(Nc2nc(-c3ccccc3)cc(-c3ccc(Cl)cc3)c2C(=O)Nc2ccc(C)cc2)cc1,79
